Reference: ChEMBL document CHEMBL3108700, “Designing anti-inflammatory drugs from parasitic worms: a synthetic small molecule analogue of the Acanthocheilonema viteae product ES-62 prevents development of collagen-induced arthritis” (J Med Chem, 2013)
The source made the active and inactive calls.

Legend:
Mus musculus [1] = assay: Antiinflammatory activity in DBA/1 mouse collagen-induced arthritis model assessed as reduction of high disease scores at 50 ug/kg, sc administered 2 days prior to collagen challenge continued till day 21 post collagen challenge; format: functional, organism-based
Outline: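 Collagen-induced arthritis mice were dosed subcutaneously (1 μg/dose) or given PBS on days −2, 0 and 21. Arthritis was scored clinically and hind paw width measured. Incidence was the % of mice with severity score ≥2 (cumulative) or ≥4 (high score). Results are mean ± SEM. Scores n = 13 per group, pooled from two experiments; paw width n = 7, from a single experiment.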

[2] = target: T1, Toll-like receptor 4 (Mus musculus) (UniProt Q9QUK6); assay: Inhibition of TLR4 in BALB/c mouse BMDM assessed as reduction of LPS-stimulated IL-6 production at 5 ug/ml preincubated for 18 hrs followed by LPS challenge measured after 24 hrs by ELISA
T1 sequence (whole entry): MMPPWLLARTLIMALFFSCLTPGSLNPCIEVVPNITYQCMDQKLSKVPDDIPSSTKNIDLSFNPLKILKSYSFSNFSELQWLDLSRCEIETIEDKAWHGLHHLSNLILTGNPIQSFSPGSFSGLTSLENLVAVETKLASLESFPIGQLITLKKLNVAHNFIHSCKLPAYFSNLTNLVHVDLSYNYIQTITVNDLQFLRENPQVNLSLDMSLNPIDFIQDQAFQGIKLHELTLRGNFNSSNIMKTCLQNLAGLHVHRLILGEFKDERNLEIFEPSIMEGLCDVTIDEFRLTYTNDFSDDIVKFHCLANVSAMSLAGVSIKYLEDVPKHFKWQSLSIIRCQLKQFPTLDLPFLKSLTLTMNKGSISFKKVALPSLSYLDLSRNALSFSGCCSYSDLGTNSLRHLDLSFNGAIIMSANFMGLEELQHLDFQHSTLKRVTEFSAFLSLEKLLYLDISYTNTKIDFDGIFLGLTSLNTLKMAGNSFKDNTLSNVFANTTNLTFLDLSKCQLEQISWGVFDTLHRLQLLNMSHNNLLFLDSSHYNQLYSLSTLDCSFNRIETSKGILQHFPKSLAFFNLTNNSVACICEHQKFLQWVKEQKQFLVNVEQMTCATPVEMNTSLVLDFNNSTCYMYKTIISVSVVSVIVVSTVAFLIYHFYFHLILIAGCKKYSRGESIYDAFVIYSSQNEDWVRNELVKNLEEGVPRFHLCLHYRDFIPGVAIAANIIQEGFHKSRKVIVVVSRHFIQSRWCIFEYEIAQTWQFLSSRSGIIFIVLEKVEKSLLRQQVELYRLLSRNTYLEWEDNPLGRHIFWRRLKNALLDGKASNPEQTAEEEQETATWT
Outline: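 BALB/c male bone marrow macrophages were differentiated 7 days with L929 supernatant (≥99% CD11b+/F4/80+). Cells were plated at 2 × 10^5/well in triplicate, rested overnight, and given compounds at 5 μg/mL for 18 h. They were then stimulated with 100 ng/mL S. minnesota LPS, 10 ng/mL Pam3CSK4 (BLP) or 0.01 μM CpG for 24 h. Supernatant IL-12p40 and IL-6 were measured by ELISA (sensitivity 16 pg/mL).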

[3] = target: T1, Toll-like receptor 4 (Mus musculus); assay: Inhibition of TLR4 in C57BL/6 mouse BMDC assessed as reduction of LPS-induced IL-23 production at 5 ug/mL preincubated for 2 hrs prior to LPS challenge measured after 24 hrs by ELISA
Outline: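 C57BL/6 bone marrow DCs were generated in complete RPMI with 10 ng/mL GM-CSF. They were preincubated ± compound at 5 μg/mL for 2 h, then stimulated with LPS for 24 h. TNF-α, IL-6 and IL-23 in conditioned medium were measured by ELISA. Values are means of triplicates ± SEM pooled from 4 experiments.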

Mus musculus [4] = assay: Antiinflammatory activity in DBA/1 mouse collagen-induced arthritis model assessed as reduction in number of PMA/ionomycin-stimulated total DLN cells expressing IFNgamma at 50 ug/kg, sc administered 2 days prior to collagen challenge continued till day 21 post collagen challenge by flow cytometric analysis relative to control; format: functional, organism-based
Outline: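 CIA mice given test agent (1 μg/dose) or PBS subcutaneously on days −2, 0 and 21. Draining lymph node cells (10^6/mL) in complete RPMI were stimulated ± 50 ng/mL PMA plus 500 ng/mL ionomycin, with 10 μg/mL brefeldin A for 5 h at 37 °C. Cells were surface-stained for CD4, CD8 and γδ, fixed and permeabilized, then stained for intracellular IFNγ and IL-17A. Gating used isotype controls. Cell numbers per individual mouse; naive n = 7, treated groups n = 13.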

[5] = target: T1, Toll-like receptor 4 (Mus musculus); assay: Inhibition of TLR4-mediated NFkappaB p65 activation in LPS-stimulated BALB/c mouse BMDM at 5 ug/ml preincubated for 18 hrs followed by LPS challenge measured after 1 hr by TransAM ELISA
Outline: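 Bone marrow macrophages (4 × 10^6/well) had their medium changed after 24 h, were pretreated with compounds at 5 μg/mL for 18 h, then stimulated for 1 h with 100 ng/mL LPS, 10 ng/mL BLP or 1 μM CpG. Activated NFκB p65 in nuclear extracts was measured by TransAM ELISA in duplicate.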

Mus musculus [6] = assay: Antiinflammatory activity in DBA/1 mouse collagen-induced arthritis model assessed as reduction in total number of DLN cells at 50 ug/kg, sc administered 2 days prior to collagen challenge continued till day 21 post collagen challenge; format: functional, organism-based
Outline: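 Dosing was 1 μg/dose or PBS given subcutaneously on days −2, 0 and 21 of CIA. Total, CD4+, CD8+ and γδ T cell numbers in draining lymph nodes were counted by flow cytometry for each mouse. Naive mice not exposed to collagen served as a further control (naive n = 7; PBS and treated n = 13).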

CN(C)CCS(=O)(=O)Cc1ccc(Br)cc1
active: Activity (Mus musculus [1]) | inhibition [2] | inhibition [3] | Activity (Mus musculus [4]) | inhibition [5] | Activity (Mus musculus [6])
